{"source": "ChEMBL document CHEMBL4811241", "about": "“Revisiting Pyrazolo[3,4-d]pyrimidine Nucleosides as Anti-Trypanosoma cruzi and Antileishmanial Agents” (J Med Chem, 2021)", "key": {"Trypanosoma cruzi [1]": {"system": "Trypanosoma cruzi", "experiment": "Antitrypanosomal activity against nifurtimox-sensitive Trypanosoma cruzi Tulahuen CL2 infected in human MRC-5 SV2 cells assessed as inhibition of parasite growth measured after 7 days by spectrophotometric analysis", "type": "functional, organism-based", "conditions": "Tulahuen CL2, MRC-5 SV2, 168 h"}, "[2]": {"experiment": "Cytotoxicity against human MRC-5 SV2 cells assessed as reduction in cell growth measured after 3 days by resazurin dye based fluorometric analysis", "conditions": "time 3 day"}, "Leishmania infantum": {"system": "Leishmania infantum", "experiment": "Antileishmanial activity against amastigote form of Leishmania infantum MHOM/MA(BE)/67 infected in Swiss mouse peritoneal macrophages assessed as reduction in parasite growth treated at 2 hrs post-infection and measured after 5 days by Giemsa staining based microscopic analysis", "type": "functional, organism-based", "conditions": "MHOM/MA(BE)/67, Peritoneal macrophage", "summary_of_the_method": "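Swiss mouse peritoneal macrophages, harvested after 2-day potato-starch stimulation, infected 48 h after plating; compounds added 2 h post-infection.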"}, "[3]": {"experiment": "Cytotoxicity against Swiss mouse peritoneal macrophages assessed as cell detachment, lysis and granulation measured after 5 days by microscopic analysis", "type": "cell-based, Peritoneal macrophage", "conditions": "time 5 day", "summary_of_the_method": "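Scored within the Leishmania macrophage assay over 5 days: detachment, lysis and granulation judged semi-quantitatively by microscopy across at least 500 cells. CC50 derived from % reduction in normal cells versus untreated wells.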"}, "CYP450 [4]": {"system": "CYP450", "experiment": "Metabolic stability of the compound in mouse liver microsomes S9 fraction assessed as CYP450-mediated metabolism by measuring parent compound remaining at 5 uM measured after 30 mins in presence of NADPH by UPLC-MS analysis", "type": "ADME, subcellular", "conditions": "read-out: Stabilty", "summary_of_the_method": "(§1)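 Compound at 5 μM with 0.5 mg/mL male mouse or pooled human liver microsomes in potassium phosphate buffer; reaction started with 1 mM NADPH. Samples taken at 0, 15, 30 and 60 min and quenched in cold acetonitrile with internal standard. Parent remaining quantified by UPLC-MS/MS in MRM mode and given as % of the 0 min value.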"}, "CYP450 [5]": {"biological_target": "CYP450 (Homo sapiens, UniProt P04798+P05177+P05181+P08684+P10632+P10635+P11509+P11712+P13584+P20813+P20815+P20853+P24462+P24903+P33260+P33261+P51589+P78329+P98187+Q02928+Q08477+Q16678+Q16696+Q5TCH4+Q6VVX0+Q7Z449+Q8TAV3+Q96SQ9+Q9HB55)", "experiment": "Metabolic stability of the compound in human liver microsomes S9 fraction assessed as CYP450-mediated metabolism by measuring parent compound remaining at 5 uM measured after 30 mins in presence of NADPH by UPLC-MS analysis", "type": "ADME, subcellular", "conditions": "read-out: Stabilty", "summary_of_the_method": "as §1"}, "UGT [6]": {"system": "UGT", "experiment": "Metabolic stability of the compound in mouse liver microsomes S9 fraction assessed as UGT-mediated metabolism by measuring parent compound remaining at 5 uM measured after 30 mins in presence of UDPGA by UPLC-MS analysis", "type": "ADME, subcellular", "conditions": "read-out: Stabilty", "summary_of_the_method": "(§2)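 Compound at 5 μM with 0.5 mg/mL male mouse or pooled human liver microsomes; reaction started with 2 mM UDPGA. Sampled at 0, 15, 30 and 60 min and quenched in cold acetonitrile with internal standard. Parent remaining measured by UPLC-MS/MS (MRM) as % of the 0 min value.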"}, "UGT [7]": {"biological_target": "T1, UGT (Homo sapiens, UniProt O60656+O75310+O75795+P06133+P0DTE4+P0DTE5+P16662+P19224+P22309+P22310+P35503+P35504+P36537+P54855+Q6UWM9+Q9BY64+Q9HAW7+Q9HAW8+Q9HAW9)", "experiment": "Metabolic stability of the compound in human liver microsomes S9 fraction assessed as UGT-mediated metabolism by measuring parent compound remaining at 5 uM measured after 15 mins in presence of UDPGA by UPLC-MS analysis", "type": "ADME, subcellular", "conditions": "read-out: Stabilty", "summary_of_the_method": "as §2"}, "UGT [8]": {"biological_target": "T1, UGT", "experiment": "Metabolic stability of the compound in human liver microsomes S9 fraction assessed as UGT-mediated metabolism by measuring parent compound remaining at 5 uM measured after 60 mins in presence of UDPGA by UPLC-MS analysis", "type": "ADME, subcellular", "conditions": "read-out: Stabilty", "summary_of_the_method": "as §2"}, "Trypanosoma cruzi [9]": {"system": "Trypanosoma cruzi", "experiment": "(§3) Antitrypanosomal activity against Trypanosoma cruzi strain Y bloodstream trypomastigotes infected in Swiss Webster mouse assessed as reduction in parasitemia at 0.25 to 2.5 mg/kg, po bid for 5 days treatment started at 6 days post-infection by light microscopic analysis", "type": "functional", "conditions": "dose 0.25-2.5 mg/kg, time 5 day", "summary_of_the_method": "(§4)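 Male Swiss Webster mice, 18–20 g, six per group; only mice with detectable parasitemia treated. Oral gavage for 5 consecutive days (6–10 dpi); test compound given b.i.d. in 10% Tween 80, benznidazole once daily, formulations freshly prepared. Parasitemia counted by light microscopy in 5 μL blood; mortality checked daily to 34 dpi.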"}, "Trypanosoma cruzi [10]": {"system": "Trypanosoma cruzi", "experiment": "as §3, with “at” for “at 0.25 to”, “post-infection in presence of 10 mg/kg, po Benznidazole” for “post-infection”", "type": "functional", "conditions": "120 h, time 5 day", "summary_of_the_method": "as §4"}, "[11]": {"experiment": "Toxicity in Swiss webster mouse infected with Trypanosoma cruzi Y trypomastigotes assessed as animal survival at 2.5 to 25 mg/kg, po bid for 5 days treatment started at 6 days post-infection and measured at 34 days post-infection", "type": "organism-based", "conditions": "in vivo, dose 2.5-25 mg/kg, time 29 day", "summary_of_the_method": "(§5)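 Male Swiss Webster mice (18−20 g, 4−5 weeks) were infected i.p. with 10⁴ Y-strain bloodstream trypomastigotes from a donor mouse. Only mice with detectable parasitemia were treated, in groups of six. Oral gavage was given on days 6–10 post-infection, b.i.d. or q.d. as listed, in 10% Tween 80 vehicle, freshly prepared. Infected vehicle controls were included. Mortality was checked daily to 34 dpi as cumulative percentage.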"}, "[12]": {"experiment": "Toxicity in Swiss webster mouse infected with Trypanosoma cruzi Y trypomastigotes assessed as animal survival at 0.25 mg/kg, po bid for 5 days treatment started at 6 days post-infection and measured at 34 days post-infection", "type": "organism-based", "conditions": "in vivo, 696 h, time 29 day", "summary_of_the_method": "as §5"}, "Trypanosoma cruzi [13]": {"system": "Trypanosoma cruzi", "experiment": "Antitrypanosomal activity against Trypanosoma cruzi Y bloodstream trypomastigotes assessed as inhibition of parasite growth incubated for 24 hrs by light microscopy", "type": "functional, organism-based"}, "Trypanosoma cruzi [14]": {"system": "Trypanosoma cruzi", "experiment": "Antitrypanosomal activity against intracellular amastigote form of Trypanosoma cruzi Y infected in Swiss Webster mouse cardiomyocytes assessed as inhibition of parasite growth incubated for 48 hrs by Giemsa staining based microscopic analysis", "type": "functional, organism-based", "conditions": "Cardiac muscle cell", "summary_of_the_method": "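Primary 2D mouse embryo cardiac cell cultures, infected for 24 h, then washed and exposed for 48 h at 37 °C to a serial dilution. Cells fixed and stained with Giemsa; infected cells and parasites per infected cell scored in 200 host cells. Activity expressed from the inhibition index; two independent experiments run in duplicate.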"}, "[15]": {"experiment": "Cytotoxicity against Swiss Webster mouse 3D cardiomyocytes assessed as reduction in cell viability measured after 48 hrs by PrestoBlue assay", "type": "tissue-based, Cardiac Muscle Cell", "summary_of_the_method": "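Mouse embryo heart cells as monolayer (2D) or 3D aggregates (25 × 10³ cells/well on 1% agarose). Uninfected cultures exposed 48 h to rising concentrations. Morphology checked by light microscopy; viability read by PrestoBlue; CC₅₀ determined.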"}, "Trypanosoma cruzi [16]": {"system": "Trypanosoma cruzi", "experiment": "Antitrypanosomal activity against nifurtimox-sensitive Trypanosoma cruzi Tulahuen CL2 infected in Swiss mouse peritoneal macrophages assessed as inhibition of parasite growth measured after 7 days in presence of ABC transporter inhibitor, verapamil by spectrophotometric analysis", "type": "functional, organism-based", "conditions": "Tulahuen CL2, Peritoneal macrophage, 168 h", "summary_of_the_method": "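Macrophage-hosted 7-day assay read with CPRG at 540 nm, with compound given together with an ABC transporter inhibitor: cyclosporine A 2 μM, probenecid 700 μM or verapamil 8 μM. IC50 from % reduction versus infected controls.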"}}, "note": "pIC50: −log10 of the molar value.", "data": [{"smiles": "Nc1ncnc2c1c(-c1ccc(Cl)cc1)nn2[C@@H]1O[C@H](CO)[C@@H](O)[C@H]1O", "values": [{"measurement": "pIC50", "setting": "Trypanosoma cruzi [1]", "value": 6.49}, {"measurement": "CC50 at 72 h", "setting": "[2]", "value": "> 64", "unit": "µM"}, {"measurement": "pIC50", "setting": "Leishmania infantum", "value": "< 4.19"}, {"measurement": "CC50 at 120 h", "setting": "[3]", "value": "> 64", "unit": "µM"}, {"measurement": "remaining at 0.5 h, 5 µM", "setting": "CYP450 [4]", "value": 103, "unit": "%"}, {"measurement": "remaining at 0.5 h, 5 µM", "setting": "CYP450 [5]", "value": 101, "unit": "%"}, {"measurement": "remaining at 0.5 h, 5 µM", "setting": "UGT [6]", "value": 115, "unit": "%"}, {"measurement": "remaining at 0.25 h, 5 µM", "setting": "UGT [7]", "value": 100, "unit": "%"}, {"measurement": "remaining at 1 h, 5 µM", "setting": "UGT [8]", "value": 104, "unit": "%"}, {"measurement": "inhibition (INH)", "setting": "Trypanosoma cruzi [9]", "value": 43, "unit": "%"}, {"measurement": "inhibition in vivo at 2.5 mg/kg", "setting": "Trypanosoma cruzi [10]", "value": 71, "unit": "%"}, {"measurement": "survival at 696 h", "setting": "[11]", "value": 83, "unit": "%"}, {"measurement": "Activity", "setting": "[12]", "value": "Toxic"}, {"measurement": "pIC50", "setting": "Trypanosoma cruzi [13]", "value": "< 4.09"}, {"measurement": "pIC50", "setting": "Trypanosoma cruzi [14]", "value": 6.59}, {"measurement": "CC50 at 48 h", "setting": "[15]", "value": 200, "unit": "µM"}, {"measurement": "pIC50", "setting": "Trypanosoma cruzi [16]", "value": "< 4.19"}]}]}
